# Measured values collected from several papers.
# Target: Dual serine/threonine and tyrosine protein kinase (DSTYK, Homo sapiens, UniProt Q6XUX3)
# Residues used in one study (Q6XUX3 1-929): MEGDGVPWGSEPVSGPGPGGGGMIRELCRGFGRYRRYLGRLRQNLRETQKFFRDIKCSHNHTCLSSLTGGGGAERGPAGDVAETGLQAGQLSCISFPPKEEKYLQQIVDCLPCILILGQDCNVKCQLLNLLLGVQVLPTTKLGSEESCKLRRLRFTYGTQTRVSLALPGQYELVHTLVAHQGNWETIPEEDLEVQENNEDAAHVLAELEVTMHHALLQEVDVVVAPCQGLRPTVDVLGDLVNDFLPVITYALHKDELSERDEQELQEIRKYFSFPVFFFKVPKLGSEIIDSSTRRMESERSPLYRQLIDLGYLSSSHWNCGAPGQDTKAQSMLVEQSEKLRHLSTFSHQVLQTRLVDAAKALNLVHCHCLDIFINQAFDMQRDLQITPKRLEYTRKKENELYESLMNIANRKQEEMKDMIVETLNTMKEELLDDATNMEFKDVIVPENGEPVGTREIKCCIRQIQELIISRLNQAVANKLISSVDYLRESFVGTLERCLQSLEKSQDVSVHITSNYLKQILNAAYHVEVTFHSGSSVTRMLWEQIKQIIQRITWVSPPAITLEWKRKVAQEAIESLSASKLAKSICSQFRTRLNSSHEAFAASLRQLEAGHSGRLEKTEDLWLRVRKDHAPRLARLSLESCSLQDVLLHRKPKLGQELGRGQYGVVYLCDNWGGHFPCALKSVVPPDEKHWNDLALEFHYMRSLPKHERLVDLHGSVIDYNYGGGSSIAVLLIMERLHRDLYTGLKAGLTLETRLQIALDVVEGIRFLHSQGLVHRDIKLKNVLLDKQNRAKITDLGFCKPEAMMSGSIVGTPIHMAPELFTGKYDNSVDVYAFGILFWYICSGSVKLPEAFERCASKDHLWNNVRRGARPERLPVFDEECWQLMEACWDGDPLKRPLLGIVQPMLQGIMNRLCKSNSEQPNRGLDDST
Structure (SMILES),observed,method,concentration,remaining binding [%]
Cc1cnc(Nc2ccc(C(=O)N3CCC(N4CCCC4)CC3)cc2)nc1-c1cc2ccccc2s1,binding,competition with immobilised ligand,1 µM,22
CN(C)c1ncnc(-c2ccc3nc(Nc4cc(CN5CCN(C(=O)CC(F)(F)F)CC5)ccn4)[nH]c3c2)c1Cl,cell-free assay,competition with immobilised ligand,1 µM,95
O=C(NCC1CCOCC1)c1n[nH]cc1NC(=O)c1c(F)cccc1F,binding,competition with immobilised ligand,1 µM,86
FC(F)(F)Oc1cccc(-c2cnc3ccc(-c4ccncc4)nn23)c1,binding,competition with immobilised ligand,5 µM,49
CC1CCCN1c1nccc(-c2cnn3ncccc23)n1 (stereo not shown),binding,,1 µM,100
CN(C)C(=O)Cn1cc(-c2nc(C3(c4ccc(-c5cnc(N)nc5)cc4)CC3)no2)cn1,cell-free assay,competition with immobilised ligand,1 µM,94
N[C@@H]1CCN(c2nccc(-c3cnn4ncccc34)n2)C1,binding,,1 µM,100
CN1CCN(c2cnc3c(C4CCN(C(=O)c5ccc(OC(F)(F)F)cc5N)CC4)ncnc3c2)CC1,cell-free assay,competition with immobilised ligand,1 µM,100
C[C@@H](c1ccc(-n2cnc3c(N)ncnc32)cc1)N1CCc2nn(C)c(Cc3ccccc3)c2C1=O,binding,competition with immobilised ligand,0.1 µM,58
O=C(NCc1ncc(C(F)(F)F)cc1Cl)c1ccc2c(c1)C1(CCS(=O)(=O)CC1)[C@@H](C1CC1)N2S(=O)(=O)c1ccc(F)cc1,cell-free assay,competition with immobilised ligand,1 µM,78
COc1ccnn2ncc(-c3ccnc(N(C)C)n3)c12,binding,,1 µM,100
NS(=O)(=O)c1cc(NC(=O)Cc2ccccc2)ccc1Oc1cccc(Cl)c1,cell-free assay,competition with immobilised ligand,1 µM,83
C[C@@H]1CCN(c2nccc(-c3cnn4ncccc34)n2)C1,binding,,1 µM,77
O=C(c1ccc(Nc2ncc(Cl)c(-c3cc4ccccc4s3)n2)cc1)N1CCC(N2CCCC2)CC1,binding,competition with immobilised ligand,1 µM,32
CN(C)c1nccc(-c2cnc3ncccn23)n1,binding,,1 µM,78
CO[C@@H](C)c1c(Nc2ccc([C@@H](N(C)C(=O)C3CCS(=O)(=O)CC3)C(F)(F)F)cc2)cnc2cc(Cl)nn12,cell-free assay,competition with immobilised ligand,1 µM,100
O=C(c1ccc(Nc2nccc(-c3cc4ccccc4s3)n2)cc1)N1CCC(N2CCCC2)CC1,binding,competition with immobilised ligand,1 µM,37
COc1cnc(Nc2cccc(S(N)(=O)=O)c2)nc1N1CCN(c2ccccc2)CC1,binding,competition with immobilised ligand,1 µM,100
O=C(N1CCS(=O)(=O)CC1)N1C[C@H](c2ccc(OC(F)(F)F)cc2)C[C@H](c2nc(C3CC3)no2)C1,cell-free assay,competition with immobilised ligand,1 µM,100
CN(CCCC(F)(F)F)c1nccc(-c2cnn3ncccc23)n1,binding,,1 µM,88
COc1ncc2cc3ccccc3nc2c1C#N,cell-free assay,competition with immobilised ligand,5 µM,100
CNC(=O)[C@@H]1CC[C@@H](n2c(-c3ccc4cnccc4c3)nc3ccc(C(=O)NCc4cccc(C(N)=O)c4)cc32)C1,binding,competition with immobilised ligand,1 µM,100
